Activity calls are given as the source filed them. No cut-off for these calls is given here.
How the values were obtained:
[1] = Cytotoxicity against CD1 mouse pancreatic acinar cells at 10 uM after 30 mins by propidium iodide staining based confocal microscopic analysis; settings: pancreatic acinar cell, 0.5 h
In short: (§1)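 As a parallel cytotoxicity control, freshly isolated murine pancreatic acinar cells were exposed to compounds alone, without TLCS, at 0.1, 1.0 and 10 µM or at 1 and 10 µM. Necrotic cell death was scored.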

Pancreatic acinar cell [2] = test: Inhibition of taurolithocholate acid 3-sulfate-induced necrosis in CD1 mouse pancreatic acinar cells at 1 uM after 30 mins by propidium iodide staining based confocal microscopic analysis; format: functional
In short: (§2)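 Freshly isolated murine pancreatic acinar cells were exposed to the pancreatitis toxin taurolithocholate acid 3-sulphate (500 µM) with inhibitor at 0.1, 1.0 and 10 µM or at 1 and 10 µM.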

Pancreatic acinar cell [3] = test: Inhibition of taurolithocholate acid 3-sulfate-induced necrosis in CD1 mouse pancreatic acinar cells at 10 uM after 30 mins by propidium iodide staining based confocal microscopic analysis; format: functional; in short: as §2
[4] = Cytotoxicity against CD1 mouse pancreatic acinar cells at 1 to 10 uM after 30 mins by propidium iodide staining based confocal microscopic analysis; settings: pancreatic acinar cell, 0.5 h; in short: as §1
Pancreatic acinar cell [5] = test: Inhibition of taurolithocholate acid 3-sulfate-induced necrosis in CD1 mouse pancreatic acinar cells at 1 to 10 uM after 30 mins by propidium iodide staining based confocal microscopic analysis; format: functional; in short: as §2
Pancreatic acinar cell [6] = test: Inhibition of taurolithocholate acid 3-sulfate-induced necrosis in human pancreatic acinar cells at 10 uM after 30 mins by propidium iodide staining based confocal microscopic analysis; format: functional
[7] = Cytotoxicity against CD1 mouse pancreatic acinar cells at 0.1 to 10 uM after 30 mins by propidium iodide staining based confocal microscopic analysis; settings: pancreatic acinar cell, 0.5 h; in short: as §1
Pancreatic acinar cell [8] = test: Inhibition of taurolithocholate acid 3-sulfate-induced change in mitochondrial membrane potential in CD1 mouse pancreatic acinar cells at 0.1 to 10 uM after 30 mins by tetramethyl rhodamine methyl ester dye based fluorescence analysis; format: functional, cell membranes

Row | Compound | Activity [1] | inhibition (Pancreatic acinar cell [2]) | inhibition (Pancreatic acinar cell [3]) | Activity [4] | inhibition (Pancreatic acinar cell [5]) | inhibition (Pancreatic acinar cell [6]) | Activity [7] | inhibition (Pancreatic acinar cell [8])
1 | Nc1ccc(CNC(=O)NCC(=O)N2CCC[C@@H]2c2ccccc2Br)cc1 | Toxic | inactive | Active | – | – | – | – | –
2 | CCOC(=O)[C@H](CCSC)NC(=O)NCc1ccc(N)cc1 | – | inactive | Active | Non-toxic | – | – | – | –
3 | CSCC[C@H](NC(=O)NCc1ccc(N)cc1)C(=O)N1CCC[C@H]1c1ccccc1SC | – | – | – | – | Active | Active | Non-toxic | Active

Source: ChEMBL document CHEMBL3797189, “Small Molecule Inhibitors of Cyclophilin D To Protect Mitochondrial Function as a Potential Treatment for Acute Pancreatitis” (J Med Chem, 2016)
